{
  "source": "ChEMBL document CHEMBL2176911",
  "about": "(J Med Chem, 2012)",
  "key": {"[1]": {"biological_target": "Dual specificity protein kinase CLK2 (Mus musculus, UniProt O35491)", "test": "Inhibition of mouse recombinant GST-tagged CLK2 expressed in Escherichia coli using GRSRSRSRSRSR as substrate and [gamma33P]ATP after 30 mins by scintillation counting", "in_short": "(§1)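 Panel of purified kinases (recombinant from several species plus native enzymes), each assayed radiometrically over a range of inhibitor concentrations; IC50 in μM calculated from the dose-response curves.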"}, "[2]": {"test": "Inhibition of pig […] isolated from brain using RRKHAAIGpSAYSITA as substrate and [gamma33P]ATP after 30 mins by scintillation couting", "set-up": "species or system Sus scrofa", "in_short": "as §1"}, "[3]": {"biological_target": "Cyclin-dependent kinase 2/cyclin A (Homo sapiens, UniProt P24941)", "test": "Inhibition of CDK2/cyclin A using [gamma33P]ATP after 30 mins by scintillation counting", "assay_type": "protein-complex assay", "in_short": "as §1"}, "[4]": {"test": "Inhibition of starfish CDK1/cyclin B using histone H1 as substrate and [gamma33P]ATP after 30 mins by scintillation counting", "set-up": "species or system Asteroidea", "in_short": "as §1"}, "[5]": {"biological_target": "Dual specificity tyrosine-phosphorylation-regulated kinase 1A (Rattus norvegicus) (UniProt Q63470)", "test": "Inhibition of DYRK1A in CD Sprague-Dawley rat brain assessed as inhibition of human APP-induced neurodegeneration after 3 hrs by fluorescence microscopic analysis"}, "HT-22 [6]": {"test_system": "HT-22", "test": "Inhibition of GSK3 in mouse HT22 cells at 10 uM after 4 hrs", "assay_type": "cell-based"}, "[7]": {"biological_target": "Dual specificity tyrosine-phosphorylation-regulated kinase 1A (Mus musculus) (UniProt Q61214)", "test": "Inhibition of DYRK1A in mouse HT22 cells at 10 uM after 4 hrs", "assay_type": "cell-based", "conditions": "HT-22"}, "HT-22 [8]": {"test_system": "HT-22", "test": "Inhibition of GSK3-mediated […] phosphorylation in mouse HT22 cells at 0.01 to 10 uM after 24 hrs by Western blot analysis in presence of MG132", "assay_type": "cell-based"}, "HT-22 [9]": {"test_system": "HT-22", "test": "Downregulation of GSK3 expression in mouse HT22 cells after 4 hrs by Western blot analysis", "assay_type": "functional, cell-based"}, "[10]": {"biological_target": "Casein kinase II subunit beta (Mus musculus) (UniProt P67871)", "test": "Binding affinity to CK2 beta subunit in mouse brain homogenate by Western blot analysis", "assay_type": "tissue-based", "in_short": "(§2)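 Bead pull-down from HT22 cell or mouse brain extracts, with ethanolamine beads lacking ligand as control. Specificity was tested by adding excess free inhibitor to the extracts before binding.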"}, "[11]": {"biological_target": "Casein kinase II subunit alpha' (Mus musculus) (UniProt O54833)", "test": "Binding affinity to CK2 alpha' subunit in mouse brain homogenate by Western blot analysis", "assay_type": "tissue-based", "in_short": "as §2"}, "[12]": {"biological_target": "Glycogen synthase kinase-3 alpha (Mus musculus) (UniProt Q2NL51)", "test": "Binding affinity to GSK3alpha in mouse brain homogenate by Western blot analysis", "assay_type": "tissue-based", "in_short": "as §2"}, "[13]": {"biological_target": "Dual specificity tyrosine-phosphorylation-regulated kinase 1A (Mus musculus) (UniProt Q61214)", "test": "Binding affinity to DYRK1A in mouse brain homogenate by Western blot analysis", "assay_type": "tissue-based", "in_short": "as §2"}, "[14]": {"biological_target": "Casein kinase II subunit beta (Mus musculus) (UniProt P67871)", "test": "Binding affinity to CK2 beta subunit in mouse HT22 cell lysate by Western blot analysis", "assay_type": "cell-free", "conditions": "HT-22", "in_short": "as §2"}, "[15]": {"biological_target": "Casein kinase II subunit alpha' (Mus musculus) (UniProt O54833)", "test": "Binding affinity to CK2 alpha' subunit in mouse HT22 cell lysate by Western blot analysis", "assay_type": "cell-free", "conditions": "HT-22", "in_short": "as §2"}, "[16]": {"biological_target": "Casein kinase II subunit alpha (Mus musculus) (UniProt Q60737)", "test": "Binding affinity to CK2 alpha subunit in mouse HT22 cell lysate by Western blot analysis", "assay_type": "cell-free", "conditions": "HT-22", "in_short": "as §2"}, "HT-22 [17]": {"test_system": "HT-22", "test": "Binding affinity to GSK3beta1 in mouse HT22 cell lysate by Western blot analysis", "assay_type": "cell-free", "in_short": "as §2"}, "[18]": {"biological_target": "1-phosphatidylinositol 3-phosphate 5-kinase (Mus musculus, UniProt Q9Z1T6)", "test": "Binding affinity to phosphatidylinositol-3-phosphate 5-kinase type 3 in mouse brain homogenate after 3 hrs by competition affinity chromatographic analysis", "assay_type": "tissue-based", "in_short": "(§3)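 Mouse brain lysate applied to a KinAffinity matrix of mixed immobilized broad-spectrum kinase inhibitors at highest loading density, with increasing concentrations of free inhibitor added. […] Separate titrations of the immobilized ligands gave BC50 values.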"}, "[19]": {"biological_target": "Casein kinase II subunit alpha' (Mus musculus, UniProt O54833)", "test": "Binding affinity to CSNK2A2 in mouse brain homogenate after 3 hrs by competition affinity chromatographic analysis", "assay_type": "tissue-based", "in_short": "as §3"}, "[20]": {"biological_target": "Casein kinase II subunit alpha (Mus musculus, UniProt Q60737)", "test": "Binding affinity to CSNK2A1 in mouse brain homogenate after 3 hrs by competition affinity chromatographic analysis", "assay_type": "tissue-based", "in_short": "as §3"}, "[21]": {"test": "Binding affinity to casein kinase 2"}, "[22]": {"biological_target": "Serine/threonine-protein kinase TAO1 (Homo sapiens, UniProt Q7L7X3)", "test": "Binding affinity to TAOK1"}, "[23]": {"biological_target": "Interleukin-1 receptor-associated kinase 1 (Homo sapiens, UniProt P51617)", "test": "Binding affinity to IRAK1"}, "[24]": {"biological_target": "Dual specificity protein kinase CLK3 (Homo sapiens, UniProt P49761)", "test": "Binding affinity to CLK3"}, "[25]": {"biological_target": "Homeodomain-interacting protein kinase 1 (Homo sapiens, UniProt Q86Z02)", "test": "Binding affinity to HIPK1"}, "[26]": {"biological_target": "Dual specificity protein kinase CLK4 (Homo sapiens, UniProt Q9HAZ1)", "test": "Binding affinity to CLK4"}, "[27]": {"test": "Inhibition of CK2 at 10 uM after 30 mins"}, "[28]": {"biological_target": "Serine/threonine-protein kinase pim-3 (Homo sapiens) (UniProt Q86V86)", "test": "Inhibition of human recombinant His6-tagged PIM3 expressed in Sf21 cells using RSRHSSYPAGT as substrate at 1 uM after 30 mins"}, "[29]": {"biological_target": "Homeodomain-interacting protein kinase 2 (Homo sapiens) (UniProt Q9H2X6)", "test": "Inhibition of human recombinant GST-tagged HIPK2 expressed in Escherichia coli at 1 uM after 30 mins"}, "[30]": {"biological_target": "Dual specificity tyrosine-phosphorylation-regulated kinase 1A (Homo sapiens) (UniProt Q13627)", "test": "Inhibition of human recombinant GST-tagged DYRK1A expressed in Escherichia coli using KKISGRLSPIMTEQ as substrate at 1 uM after 30 mins"}, "[31]": {"biological_target": "Glycogen synthase kinase-3 alpha (Homo sapiens, UniProt P49840)", "test": "Inhibition of human recombinant GSK3alpha expressed in insect cells using YRRAAVPPSPSLSRHSSPHQ-phosphoS-EDEEE as substrate and [gamma33P]ATP after 30 mins by scintillation counting"}, "[32]": {"biological_target": "T1, Dual specificity tyrosine-phosphorylation-regulated kinase 4 (Homo sapiens, UniProt Q9NR20)", "T1 sequence (Q9NR20 whole entry)": "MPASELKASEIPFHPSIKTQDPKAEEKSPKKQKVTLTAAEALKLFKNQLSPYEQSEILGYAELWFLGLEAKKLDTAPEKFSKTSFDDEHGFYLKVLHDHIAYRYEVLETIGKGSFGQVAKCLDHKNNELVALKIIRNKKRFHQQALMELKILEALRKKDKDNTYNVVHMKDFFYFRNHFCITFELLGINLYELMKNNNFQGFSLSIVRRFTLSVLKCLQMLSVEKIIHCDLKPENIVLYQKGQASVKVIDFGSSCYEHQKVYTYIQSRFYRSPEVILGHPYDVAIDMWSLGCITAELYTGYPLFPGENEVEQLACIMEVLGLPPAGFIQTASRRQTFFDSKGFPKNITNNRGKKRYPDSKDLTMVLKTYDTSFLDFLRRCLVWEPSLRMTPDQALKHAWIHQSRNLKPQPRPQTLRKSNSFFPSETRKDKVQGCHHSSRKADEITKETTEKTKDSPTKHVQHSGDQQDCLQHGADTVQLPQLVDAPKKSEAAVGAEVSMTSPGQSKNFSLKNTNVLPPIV", "test": "Inhibition of human recombinant GST-tagged DYRK4 expressed in Escherichia coli using GRSRSRSRSRSR as substrate and [gamma33P]ATP after 30 mins by scintillation counting"}},
  "note": "pIC50, pKd: −log10 of the molar value. The source made the active and inactive calls. No cut-off for these calls is given here.",
  "data": [
    {"smiles": "O=C1NC(Nc2ccccc2)=N/C1=C\\c1ccc2c(c1)OCO2", "values": [
      {"measurement": "pIC50", "setting": "[1]", "result": 6.14},
      {"measurement": "pIC50", "setting": "[2]", "result": 4.52},
      {"measurement": "pIC50", "setting": "[3]", "result": "< 4.52"},
      {"measurement": "pIC50", "setting": "[4]", "result": "< 4.52"},
      {"measurement": "inhibition", "setting": "[5]", "result": "Dose-dependent effect"},
      {"measurement": "inhibition", "setting": "HT-22 [6]", "result": "inactive"},
      {"measurement": "inhibition", "setting": "[7]", "result": "Active"},
      {"measurement": "inhibition", "setting": "HT-22 [8]", "result": "inactive"},
      {"measurement": "Activity", "setting": "HT-22 [9]", "result": "inactive"},
      {"measurement": "Activity", "setting": "[10]", "result": "Active"},
      {"measurement": "Activity", "setting": "[11]", "result": "Active"},
      {"measurement": "Activity", "setting": "[12]", "result": "Active"},
      {"measurement": "Activity", "setting": "[13]", "result": "Active"},
      {"measurement": "Activity", "setting": "[14]", "result": "Active"},
      {"measurement": "Activity", "setting": "[15]", "result": "Active"},
      {"measurement": "Activity", "setting": "[16]", "result": "Active"},
      {"measurement": "Activity", "setting": "HT-22 [17]", "result": "Active"},
      {"measurement": "Kd(free)", "setting": "[18]", "result": 6010, "unit": "nM"},
      {"measurement": "Kd(free)", "setting": "[19]", "result": 574, "unit": "nM"},
      {"measurement": "Kd(free)", "setting": "[20]", "result": 326, "unit": "nM"},
      {"measurement": "Activity", "setting": "[21]", "result": "Active"},
      {"measurement": "pKd", "setting": "[22]", "result": 5.77},
      {"measurement": "pKd", "setting": "[23]", "result": 6.03},
      {"measurement": "pKd", "setting": "[24]", "result": 5.96},
      {"measurement": "pKd", "setting": "[25]", "result": 6.49},
      {"measurement": "pKd", "setting": "[26]", "result": 7.15},
      {"measurement": "inhibition", "setting": "[27]", "result": "Active"},
      {"measurement": "inhibition", "setting": "[28]", "result": "Active"},
      {"measurement": "inhibition", "setting": "[29]", "result": "Active"},
      {"measurement": "inhibition", "setting": "[30]", "result": "Active"},
      {"measurement": "pIC50", "setting": "[31]", "result": 6.68},
      {"measurement": "pIC50", "setting": "[32]", "result": 6.28}
    ]}
  ]
}
